From ChEMBL document CHEMBL1131093, “ATP-Citrate lyase as a target for hypolipidemic intervention. 2. Synthesis and evaluation of (3R,5S)-omega-substituted-3-carboxy-3, 5-dihydroxyalkanoic acids and their gamma-lactone prodrugs as inhibitors of the enzyme in vitro and in vivo” (J Med Chem, 1998)
Values joined by “and” are separate entries in the source; they are usually repeats but may differ in a detail not shown here. Equal values may be shown once.

What was measured:
Parameters in all cases: scale not given: the % may be the effect or the level left
HepG2 [1] = assay: Inhibition of ATP levels in HepG2 cells was measured at 15 uM concentration.; assay type: functional, Homo sapiens
Summary of the method: (§1)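 Compounds were applied to HepG2 cells as their γ-lactone prodrugs. De novo cholesterol synthesis, fatty acid synthesis and cellular ATP levels were each expressed as % of control. Significance was marked at p < 0.001.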

HepG2 [2] = assay: Inhibition of cholesterol synthesis in HepG2 cells was measured at 5 uM concentration.; assay type: functional, Homo sapiens; summary of the method: as §1
HepG2 [3] = assay: (§2) Inhibition of fatty acid synthesis in HepG2 cells was measured at 15 uM concentration.; assay type: functional, Homo sapiens; summary of the method: as §1
HepG2 [4] = assay: Inhibition of ATP levels in HepG2 cells was measured at 30 uM concentration.; assay type: functional, Homo sapiens; summary of the method: as §1
HepG2 [5] = assay: Inhibition of fatty acid synthesis in HepG2 cells was measured at 30 uM concentration.; assay type: functional, Homo sapiens; summary of the method: as §1
HepG2 [6] = assay: as §2; assay type: functional, Homo sapiens; summary of the method: as §1; remark: listed apart in the source
HepG2 [7] = assay: Inhibition of fatty acid synthesis in HepG2 cells was measured at 5 uM concentration.; assay type: functional, Homo sapiens; summary of the method: as §1
HepG2 [8] = assay: Inhibition of cholesterol synthesis in HepG2 cells was measured at 15 uM concentration.; assay type: functional, Homo sapiens; summary of the method: as §1
HepG2 [9] = assay: Inhibition of cholesterol synthesis in HepG2 cells was measured at 30 uM concentration.; assay type: functional, Homo sapiens; summary of the method: as §1
HepG2 [10] = assay: Inhibition of cholesterol synthesis in HepG2 cells was measured at 1000 uM concentration.; assay type: functional, Homo sapiens; summary of the method: as §1
HepG2 [11] = assay: Inhibition of cholesterol synthesis in HepG2 cells was measured at 100 uM concentration.
HepG2 [12] = assay: Inhibition of ATP levels in HepG2 cells was measured at 300 uM concentration.; assay type: functional, Homo sapiens; summary of the method: as §1
HepG2 [13] = assay: Inhibition of fatty acid synthesis in HepG2 cells was measured at 100 uM concentration.
HepG2 [14] = assay: Inhibition of cholesterol synthesis in HepG2 cells was measured at 300 uM concentration.; assay type: functional, Homo sapiens; summary of the method: as §1
HepG2 [15] = assay: Inhibition of fatty acid synthesis in HepG2 cells was measured at 300 uM concentration.; assay type: functional, Homo sapiens; summary of the method: as §1
HepG2 [16] = assay: Inhibition of fatty acid synthesis in HepG2 cells was measured at 1000 uM concentration.; assay type: functional, Homo sapiens; summary of the method: as §1
HepG2 [17] = assay: Inhibition of ATP levels in HepG2 cells was measured at 1000 uM concentration.; assay type: functional, Homo sapiens; summary of the method: as §1
HepG2 [18] = assay: Inhibition of ATP levels in HepG2 cells was measured at 10 uM concentration.; assay type: functional, Homo sapiens; summary of the method: as §1
HepG2 [19] = assay: Inhibition of fatty acid synthesis in HepG2 cells was measured at 3 uM concentration.; assay type: functional, Homo sapiens; summary of the method: as §1
HepG2 [20] = assay: (§3) Inhibition of fatty acid synthesis in HepG2 cells was measured at 10 uM concentration.; assay type: functional, Homo sapiens; summary of the method: as §1
HepG2 [21] = assay: Inhibition of cholesterol synthesis in HepG2 cells was measured at 3 uM concentration.; assay type: functional, Homo sapiens; summary of the method: as §1
HepG2 [22] = assay: Inhibition of cholesterol synthesis in HepG2 cells was measured at 10 uM concentration.; assay type: functional, Homo sapiens; summary of the method: as §1
HepG2 [23] = assay: Inhibition of ATP levels in HepG2 cells was measured at 3 uM concentration.; assay type: functional, Homo sapiens; summary of the method: as §1
HepG2 [24] = assay: as §3; assay type: functional, Homo sapiens; summary of the method: as §1; remark: listed apart in the source

## O=C(O)C[C@@]1(O)C[C@@H](CCCCCCc2ccc(Cl)cc2Cl)OC1=O (stereo in doubt; (+)-77)
HepG2 [1]
  Control: 100%
HepG2 [2]
  Control: 95%
HepG2 [3]
  Control: 81%
HepG2 [4]
  Control: 99%
HepG2 [5]
  Control: 25%
HepG2 [6]
  Control: 69%
HepG2 [7]
  Control: 113%
HepG2 [8]
  Control: 52% and 41%
HepG2 [9]
  Control: 11%

## O=C(O)C[C@@](O)(C(=O)O)[C@H](O)C(=O)O
HepG2 [10]
  Control: 15%
HepG2 [11]
  Control: 110%
HepG2 [12]
  Control: 103%
HepG2 [13]
  Control: 87%
HepG2 [14]
  Control: 40%
HepG2 [15]
  Control: 79%
HepG2 [16]
  Control: 57%
HepG2 [17]
  Control: 104%

## O=C(O)C[C@@]1(O)C[C@@H](CCCCCCc2ccc(Cl)cc2-c2ccccc2)OC1=O
HepG2 [4]
  Control: 95%
HepG2 [18]
  Control: 96% and 100%
HepG2 [19]
  Control: 108%
HepG2 [20]
  Control: 75%
HepG2 [21]
  Control: 101%
HepG2 [22]
  Control: 65% and 60%
HepG2 [23]
  Control: 98%
HepG2 [24]
  Control: 88%
